Test results taken from ChEMBL document CHEMBL3525963, “Tissue distribution and elimination of [14C]apixaban in rats” (Drug Metab Dispos, 2011).

Legend:
Rattus norvegicus [1] = experiment: Biodistribution in pregnant Sprague-Dawley rat pituitary gland at 5 mg/kg, po administered as single dose measured after 1 hr; type: ADME, organism-based; set-up: dose 5 mg/kg, dosed compound name [14C]-apixaban, route oral; conditions: in vivo
Plasma = experiment: Drug metabolism in Sprague-Dawley rat plasma assessed as apixaban level at 5 mg/kg, po by HPLC method; type: ADME, organism-based; set-up: dose 5 mg/kg, dosed compound name [14C]-apixaban, route oral; conditions: in vivo
Method in brief: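 After a 5 mg/kg oral dose, samples were radioprofiled by HPLC. The column was C18 with a 0.4% formic acid (pH 3.2)/acetonitrile gradient at 0.7 mL/min. Fractions were collected every 0.25 min and counted for radioactivity. Peaks were identified by ESI LC/MS/MS against synthetic standards. Milk was taken at 1, 6, 12 and 24 h.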

Rattus norvegicus [2] = experiment: Biodistribution in pregnant Sprague-Dawley rat placenta at 5 mg/kg, po administered as single dose measured after 24 hrs; type: ADME, organism-based; set-up: dose 5 mg/kg, dosed compound name [14C]-apixaban, route oral; conditions: in vivo
Rattus norvegicus [3] = experiment: Biodistribution in pregnant Sprague-Dawley rat bone marrow at 5 mg/kg, po administered as single dose measured after 0.5 hrs; type: ADME, organism-based; set-up: dose 5 mg/kg, dosed compound name [14C]-apixaban, route oral; conditions: in vivo
Rattus norvegicus [4] = experiment: Biodistribution in female Sprague-Dawley rat salivary gland at 5 mg/kg, po administered as single dose measured after 1 hr; type: ADME, organism-based; set-up: dose 5 mg/kg, dosed compound name [14C]-apixaban, route oral; conditions: in vivo
Method in brief: (§1)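 [14C]apixaban (20 μCi/mL in dosing solution) in 0.5% Tween 80 in Labrafil given by oral gavage to fasted female rats, 206-213 g, at 100 μCi/kg. One rat per time point was euthanized and snap-frozen. Sagittal 40 µm whole-body sections were read by QWBA phosphor imaging against [14C]glucose standards. Results are in µg eq apixaban/g, with LLOQ 0.037 μg eq/g.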

Heart [5] = experiment: Biodistribution in pregnant Sprague-Dawley rat heart at 5 mg/kg, po administered as single dose measured after 8 hrs; type: ADME, organism-based; set-up: dose 5 mg/kg, dosed compound name [14C]-apixaban, route oral; conditions: in vivo
Muscle tissue = experiment: Biodistribution in pregnant Sprague-Dawley rat muscle at 5 mg/kg, po administered as single dose measured after 4 hrs; type: ADME, organism-based; set-up: dose 5 mg/kg, dosed compound name [14C]-apixaban, route oral; conditions: in vivo
Spleen = experiment: Biodistribution in female Sprague-Dawley rat spleen at 5 mg/kg, po administered as single dose measured after 0.5 hrs; type: ADME, organism-based; set-up: dose 5 mg/kg, dosed compound name [14C]-apixaban, route oral; conditions: in vivo
Method in brief: (§2)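 [¹⁴C]Apixaban given by oral gavage at 5 mg/kg (100 μCi/kg) in 0.5% Tween 80 in Labrafil (1.0 mg/mL dosing solution) to rats fasted overnight through 4 h post-dose. One rat per time point; carcass frozen in hexane/dry ice. Quantitative whole-body autoradiography used 40 µm sagittal sections and a phosphor imaging plate calibrated with [¹⁴C]glucose standards (0.001–6.5 μCi/g). Read-out in µg eq apixaban/g; LLOQ 0.037 μg eq/g.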

Rattus norvegicus [6] = experiment: Biodistribution in fetal blood of pregnant Sprague-Dawley rat at 5 mg/kg, po administered as single dose measured after 24 hrs; type: ADME, organism-based; set-up: dose 5 mg/kg, dosed compound name [14C]-apixaban, route oral; conditions: in vivo
Method in brief: (§3)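 Quantitative whole-body autoradiography was run after a single 5 mg/kg (100 μCi/kg) oral gavage to fasted female or pregnant SD rats, one rat per time point. Carcasses were frozen in hexane/dry ice, and 40 µm sagittal sections were dried at −20°C for at least 48 h. Sections were exposed to a phosphor plate alongside [14C]glucose standards (0.001–6.5 µCi/g). Results are µg eq/g, with LLOQ 0.037 µg eq/g.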

Thymus [7] = experiment: Biodistribution in male Sprague-Dawley rat thymus at 5 mg/kg, po administered as single dose measured after 4 hrs; type: ADME, organism-based; set-up: dose 5 mg/kg, dosed compound name [14C]-apixaban, route oral; conditions: in vivo
Rattus norvegicus [8] = experiment: Biodistribution in pregnant Sprague-Dawley rat pituitary gland at 5 mg/kg, po administered as single dose measured after 8 hrs; type: ADME, organism-based; set-up: dose 5 mg/kg, dosed compound name [14C]-apixaban, route oral; conditions: in vivo
Rattus norvegicus [9] = experiment: Biodistribution in female Sprague-Dawley rat brown fat at 5 mg/kg, po administered as single dose measured after 4 hrs; type: ADME, organism-based, Brown adipose tissue; set-up: dose 5 mg/kg, dosed compound name [14C]-apixaban, route oral; conditions: in vivo; method in brief: as §1
Harderian gland = experiment: Biodistribution in male Sprague-Dawley rat harderian gland at 5 mg/kg, po administered as single dose measured after 8 hrs; type: ADME, organism-based; set-up: dose 5 mg/kg, dosed compound name [14C]-apixaban, route oral; conditions: in vivo; method in brief: as §2
Pancreas = experiment: Biodistribution in female Sprague-Dawley rat pancreas at 5 mg/kg, po administered as single dose measured after 4 hrs; type: ADME, organism-based; set-up: dose 5 mg/kg, dosed compound name [14C]-apixaban, route oral; conditions: in vivo; method in brief: as §2
Rattus norvegicus [10] = experiment: Biodistribution in pregnant Sprague-Dawley rat kidney cortex at 5 mg/kg, po administered as single dose measured after 0.5 hrs; type: ADME, organism-based; set-up: dose 5 mg/kg, dosed compound name [14C]-apixaban, route oral; conditions: in vivo
Heart [11] = experiment: Biodistribution in male Sprague-Dawley rat heart at 5 mg/kg, po administered as single dose measured after 4 hrs; type: ADME, organism-based; set-up: dose 5 mg/kg, dosed compound name [14C]-apixaban, route oral; conditions: in vivo
Method in brief: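 [14C]apixaban (1.0 mg/mL, 20 μCi/mL) in 0.5% Tween 80 in Labrafil, given by oral gavage at 100 μCi/kg to male rats (225-252 g) fasted overnight through 4 h post-dose. One rat per time point. Carcasses frozen in hexane/dry ice and cut into 40 µm sagittal sections. QWBA read on phosphor plates against [14C]glucose standards, reported as µg eq/g. LLOQ 0.037 µg eq/g.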

Heart [12] = experiment: Biodistribution in pregnant Sprague-Dawley rat heart at 5 mg/kg, po administered as single dose measured after 24 hrs; type: ADME, organism-based; set-up: dose 5 mg/kg, dosed compound name [14C]-apixaban, route oral; conditions: in vivo
Method in brief: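 Fasted pregnant SD rats (n=6, 270-319 g) each received one oral gavage dose of [14C]apixaban, 5 mg/kg (100 μCi/kg), in 0.5% Tween 80/Labrafil. One rat was killed at each of 0.5, 1, 4, 8, 24 and 48 h. Carcasses were frozen in hexane/dry ice, cut into 40 µm sagittal sections, exposed to phosphor plates and quantified against [14C]glucose standards as µg eq/g. LLOQ was 0.037 µg eq/g.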

Liver = experiment: Biodistribution in pregnant Sprague-Dawley rat liver at 5 mg/kg, po administered as single dose measured after 24 hrs; type: ADME, organism-based; set-up: dose 5 mg/kg, dosed compound name [14C]-apixaban, route oral; conditions: in vivo
[13] = Drug excretion in Sprague-Dawley rat urine assessed as apixaban level at 30 mg/kg, po by HPLC method; conditions: read-out: Compound recovery
Thymus [14] = experiment: Biodistribution in female Sprague-Dawley rat thymus at 5 mg/kg, po administered as single dose measured after 1 hr; type: ADME, organism-based; set-up: dose 5 mg/kg, dosed compound name [14C]-apixaban, route oral; conditions: in vivo; method in brief: as §2
Heart [15] = experiment: Biodistribution in female Sprague-Dawley rat heart at 5 mg/kg, po administered as single dose measured after 4 hrs; type: ADME, organism-based; set-up: dose 5 mg/kg, dosed compound name [14C]-apixaban, route oral; conditions: in vivo; method in brief: as §2
Blood [16] = experiment: Cmax in lactating Sprague-Dawley rat blood at 5 mg/kg, po administered as single dose; type: ADME, organism-based; set-up: dose 5 mg/kg, dosed compound name [14C]-apixaban, route oral; conditions: in vivo
Method in brief: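 Lactating SD rats received a single oral gavage of 5 mg/kg (108 μCi/kg) in 0.5% Tween 80/Labrafil. Three rats were sampled per time point at 0.5-24 h. Oxytocin was given sc 15 min before milking under anesthesia. Milk, blood and plasma were counted in duplicate by liquid scintillation for 10 min and expressed as apixaban equivalents.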

Rattus norvegicus [17] = experiment: Biodistribution in fetal blood of pregnant Sprague-Dawley rat at 5 mg/kg, po administered as single dose measured after 48 hrs; type: ADME, organism-based; set-up: dose 5 mg/kg, dosed compound name [14C]-apixaban, route oral; conditions: in vivo; method in brief: as §3
Brain [18] = experiment: Biodistribution in female Sprague-Dawley rat brain at 5 mg/kg, po administered as single dose measured after 1 hr; type: ADME, organism-based; set-up: dose 5 mg/kg, dosed compound name [14C]-apixaban, route oral; conditions: in vivo
Method in brief: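 [14C]Apixaban (1.0 mg/mL, 20 μCi/mL in 0.5% Tween 80 in Labrafil) given as a single oral gavage of 5 mg/kg (100 μCi/kg) to fasted female SD rats, one rat per time point. Carcasses were frozen in hexane/dry ice and cut into 40 µm sagittal sections for QWBA against [14C]glucose standards. Brain radioactivity is reported as µg eq/g, with LLOQ 0.037 µg eq/g.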

Blood [19] = experiment: AUC (0 to infinity) in female Sprague-Dawley rat blood at 5 mg/kg, po administered as single dose; type: ADME, organism-based; set-up: time infinity, dose 5 mg/kg, dosed compound name [14C]-apixaban, route oral; conditions: in vivo
Rattus norvegicus [20] = experiment: Biodistribution in female Sprague-Dawley rat kidney cortex at 5 mg/kg, po administered as single dose measured after 0.5 hrs; type: ADME, organism-based; set-up: dose 5 mg/kg, dosed compound name [14C]-apixaban, route oral; conditions: in vivo; method in brief: as §1
Brain [21] = experiment: Biodistribution in male Sprague-Dawley rat brain at 5 mg/kg, po administered as single dose measured after 1 hr; type: ADME, organism-based; set-up: dose 5 mg/kg, dosed compound name [14C]-apixaban, route oral; conditions: in vivo

Radiolabel recovery (Rattus norvegicus [1]): 0.93 ugequiv/g
Compound recovery (Plasma): 97%
Radiolabel recovery (Rattus norvegicus [2]): < 0.037 ugequiv/g
Radiolabel recovery (Rattus norvegicus [3]): 0.5 ugequiv/g
Radiolabel recovery (Rattus norvegicus [4]): 0.55 ugequiv/g
Radiolabel recovery (Heart [5]): 0.06 ugequiv/g
Radiolabel recovery (Muscle tissue): 0.5 ugequiv/g
Radiolabel recovery (Spleen): 0.29 ugequiv/g
Radiolabel recovery (Rattus norvegicus [6]): Not detected assumed BLQ
Radiolabel recovery (Thymus [7]): 0.23 ugequiv/g
Radiolabel recovery (Rattus norvegicus [8]): 0.19 ugequiv/g
Radiolabel recovery (Rattus norvegicus [9]): 0.61 ugequiv/g
Radiolabel recovery (Harderian gland): 0.12 ugequiv/g
Radiolabel recovery (Pancreas): 0.55 ugequiv/g
Radiolabel recovery (Rattus norvegicus [10]): 2.11 ugequiv/g
Radiolabel recovery (Heart [11]): 0.45 ugequiv/g
Radiolabel recovery (Heart [12]): Not detected assumed BLQ
Radiolabel recovery (Liver): 0.12 ugequiv/g
dose excreted [13]: 93%
Radiolabel recovery (Thymus [14]): 0.27 ugequiv/g
Radiolabel recovery (Heart [15]): 0.51 ugequiv/g
Cmax (Blood [16]): 514 ngequiv/g
Radiolabel recovery (Rattus norvegicus [17]): Not detected assumed BLQ
Radiolabel recovery (Brain [18]): < 0.037 ugequiv/g
AUC (Blood [19]): 3780 ngequiv.hr/g
Radiolabel recovery (Rattus norvegicus [20]): 0.82 ugequiv/g
Radiolabel recovery (Brain [21]): < 0.037 ugequiv/g
Structure (SMILES): COc1ccc(-n2nc(C(N)=O)c3c2C(=O)N(c2ccc(N4CCCC[14C]4=O)cc2)CC3)cc1
